MLL AF4-AF9 inh: MLL-AF4/AF9 protein interaction inhibition; AlphaScreen, biotin-AF4 peptide binding to FLAG-AF9; inhibition, % at 10 µM; P42568; hit rate 0.47% among 350,000;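 active = every replicate reaching a set inhibition limit, whatever the replicate mean, cut at about 25% in these data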;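 also: 0% = plate neutral control median and 100% = total signal loss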
Target sequence (P42568 whole entry, looked up): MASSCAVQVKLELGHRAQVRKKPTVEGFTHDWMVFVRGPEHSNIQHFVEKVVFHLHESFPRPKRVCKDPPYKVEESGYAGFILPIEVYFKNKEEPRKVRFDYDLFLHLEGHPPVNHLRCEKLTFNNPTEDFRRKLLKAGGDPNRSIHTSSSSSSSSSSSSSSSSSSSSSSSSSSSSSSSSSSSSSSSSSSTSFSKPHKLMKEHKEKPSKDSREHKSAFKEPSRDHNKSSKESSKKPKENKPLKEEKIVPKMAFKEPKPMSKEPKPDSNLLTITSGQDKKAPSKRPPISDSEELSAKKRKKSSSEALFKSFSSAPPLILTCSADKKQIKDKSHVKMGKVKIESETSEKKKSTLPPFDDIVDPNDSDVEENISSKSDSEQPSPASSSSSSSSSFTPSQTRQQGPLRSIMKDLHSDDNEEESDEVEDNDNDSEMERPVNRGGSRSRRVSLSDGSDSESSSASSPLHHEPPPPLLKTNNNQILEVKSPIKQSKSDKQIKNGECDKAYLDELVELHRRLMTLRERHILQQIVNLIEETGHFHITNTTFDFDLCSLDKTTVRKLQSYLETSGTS
EWS-Fli block: blocks EWS/Fli oncoprotein-driven transcription | hit rate 0.67% among 350,000 | A673 NR0B1-luciferase reporter, viability-normalised | AID 651661 | inhibition, % at 12.6 µM;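 active = mean inhibition of at least 50% after viability correction, with every replicate also passing that limit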;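 also: firefly luciferase signal divided by Alamar Blue viability fluorescence both relative to DMSO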
HIV Env fusion: blocks HIV Env-driven cell-cell fusion | HeLa-JRFL Env/CEM21 cell fusion, luciferase | hit rate 1.1% among 360,000 | inhibition, % at 12.3 µM;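 active = mean replicate inhibition score of at least 50 and every replicate individually at or above 50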;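 also: 0% = plate neutral controls and 100% = maraviroc near 300 nM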
PAX8 reporter: inhibitors of PAX8 transcriptional activity in RMG-I cells; inhibition, % at 12.6 µM; RMG-I TPO-luciferase reporter, SteadyGlo, 24 h; hit rate 1.2% among 360,000;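 active = mean replicate inhibition at least 60% with every replicate also reaching 60%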;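 also: luciferase light reporting Pax8 driven TPO promoter activity; plate controls were median of neutral control wells for no effect and mitoxantrone controls for full effect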
N-glyco inh: blocks N-linked glycosylation in D54 reporter cells; reporter increase, % at 12.5 µM; D54 ERlucT glycosylation luciferase reporter, 24 h; percent of 100 nM tunicamycin response; hit rate 0.23% among 360,000; AID 588692;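 active = mean luciferase reporter signal, scaled so untreated is 0 and the glycosylation-blocking control 100, at or above a set limit in every replicate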;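 also: luciferase carries N-glycosylation sites so blocking glycosylation raises the light; 0% = median of neutral control wells and 100% = median of 100 nM tunicamycin wells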
FN deposition inh: fibronectin deposition inhibition; hit rate 0.086% among 350,000; AH1F fibroblasts, Alexa488-fibronectin deposition fluorescence, overnight; inhibition, % at 12.6 µM; AID 743247;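 active = mean inhibition across replicates of 30% or more, regardless of how many single replicates reach that level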;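 also: positive control wells lacked labelled fibronectin entirely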
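Material: AH1F fibroblasts assembling fluorescent fibronectin matrix; amount: 10000 AH1F cells/well; medium: DMEM, 2% serum; reagent: Alexa488-fibronectin, 24 nM final in well; dosing: single compound dose, delivered by pin transfer; incubation: 1 h adhesion, overnight exposure; detection: fluorescence after three HBSS washes, excitation 485 nm, emission 525 nm; measure: fibronectin deposition inhibition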
Active calls of the source: *; [ ] = remark or other dose. Rows were chosen to be rich in hits. Some 2.5% of all compounds tested hit in one or more screens of this group.

`O=C(NCC(c1cccs1)N1CCOCC1)c1ccc(OCc2ccccc2)cc1` (stereo not drawn) gave MLL AF4-AF9 inh -0.8, EWS-Fli block -7.9, HIV Env fusion -9.9, PAX8 reporter -17.5, N-glyco inh -1.1 and FN deposition inh 2.5.
C[C@@H]1CN(C)C(=O)c2cc(NS(C)(=O)=O)ccc2O[C@H]1CN(C)C was read as FN deposition inh -8.5.
`COc1ccc(/C=C2\CCCC3C2=NN(C(=O)c2scnc2C)C3c2ccc(OC)c(OC)c2)cc1OC` (stereo not drawn) gave HIV Env fusion 65.6* and N-glyco inh -3.6.
COc1ccc(N2CCN(CCCNC(=O)c3cc4sccc4n3C)CC2)cc1 was read as MLL AF4-AF9 inh 28.5*, EWS-Fli block 9.3 and N-glyco inh 1.4.
`C[C@@]12C(=O)N(c3cccc(F)c3)C(=O)N1[C@H](c1ccc(Cl)cc1)[C@@H]1C(=O)N(C3CCCCC3)C(=O)[C@@H]12` gave MLL AF4-AF9 inh 4.5, EWS-Fli block 5.2, HIV Env fusion 0.6, PAX8 reporter 3.7, N-glyco inh 0.0 and FN deposition inh -4.7.
For CC(=O)c1ccc(OCC(=O)Nc2ccc(N3CCCCC3)cc2)cc1 the results were MLL AF4-AF9 inh 25.6*, EWS-Fli block -1.4, HIV Env fusion 6.1, PAX8 reporter -4.1, N-glyco inh -0.2 and FN deposition inh 1.9.
CC(C)NC(=O)N(C)C[C@H]1Oc2cc(C#C[C@@H](C)O)ccc2S(=O)(=O)N([C@H](C)CO)C[C@H]1C was read as MLL AF4-AF9 inh -2.3, EWS-Fli block -4.4, PAX8 reporter -19.1 and FN deposition inh -3.5.
For COc1ccccc1-c1ccc2c(c1)[C@H]1[C@H](CCN1C(=O)C1CCCC1)[C@H](CO)N2 the results were MLL AF4-AF9 inh 13.8 and EWS-Fli block -4.1.
For C=CCNc1nc(Nc2ccc(OC)c(OC)c2)c2sc(-c3ccccc3)cc2n1 the results were MLL AF4-AF9 inh 12.5, EWS-Fli block 56.1*, HIV Env fusion -288.4, N-glyco inh 15.6 and FN deposition inh 7.9.
Screening CC(=O)Nc1ccc(S(=O)(=O)Nc2cccc3cccnc23)cc1 returned MLL AF4-AF9 inh -11.1, EWS-Fli block 8.2, HIV Env fusion -12.6, PAX8 reporter 4.5, N-glyco inh 4.6 and FN deposition inh -6.5.
For CC1CC(C)CN(C(=O)/C=C/c2ccc([N+](=O)[O-])s2)C1 (stereo not drawn) the results were MLL AF4-AF9 inh 10.8, EWS-Fli block 25.4, HIV Env fusion -11.7, PAX8 reporter 67.6* and N-glyco inh inconclusive.
Screening O=C(C1CCC1)N1CC(=O)N2[C@H](C1)[C@H](c1ccc(C#Cc3cccc(F)c3)cc1)[C@@H]2CO returned MLL AF4-AF9 inh -4.8, EWS-Fli block -1.9, PAX8 reporter 81.3* and FN deposition inh 6.9.
Screening Cc1ccc(S(=O)(=O)N(C)C[C@H]2Oc3ccc(NC(=O)Nc4ccc(C(F)(F)F)cc4)cc3C(=O)N([C@H](C)CO)C[C@@H]2C)cc1 returned MLL AF4-AF9 inh -12.5, EWS-Fli block 2.6, HIV Env fusion -3.1[16.7 µM] and PAX8 reporter 31.4.
CCS(=O)(=O)N[C@@H]1CC[C@H](CC(=O)NCc2ccc(Cl)cc2)O[C@@H]1CO was read as MLL AF4-AF9 inh -2.3, EWS-Fli block 2.0, HIV Env fusion 4.1[16.7 µM], PAX8 reporter 9.4 and FN deposition inh -6.3.
Cc1ccccc1Nc1nc(N)nc(CN(C)c2ccccc2)n1 was read as N-glyco inh 5.9.
Screening C[C@H](CO)N1C[C@H](C)[C@@H](CN(C)CC2CC2)Oc2ccc(NS(=O)(=O)c3cn(C)cn3)cc2C1=O returned MLL AF4-AF9 inh -2.0, EWS-Fli block -2.1, HIV Env fusion 3.3[16.7 µM] and PAX8 reporter -5.8.
For CCC(=O)N1CC(=O)N2[C@@H](CO)[C@@H](c3ccc(-c4ccccc4F)cc3)[C@@H]2C1 the results were EWS-Fli block -2.0.
`Cc1cc2c3c(c1C)C1(C(=O)N3C(C)(C)CC2C)C(C#N)=C(N)Oc2cc(O)ccc21` (stereo not drawn) gave HIV Env fusion 61.9*, N-glyco inh -2.4 and FN deposition inh 1.6.
`O=C(N[C@@H]1CC[C@@H](CCNS(=O)(=O)Cc2ccccc2)O[C@H]1CO)c1ccccc1F` gave MLL AF4-AF9 inh 0.8, EWS-Fli block -5.8, HIV Env fusion -8.1[16.7 µM], PAX8 reporter 19.3 and FN deposition inh -7.3.
For O=C(C[C@@H]1CC[C@H](NC(=O)c2ccncc2)[C@@H](CO)O1)NCCc1ccncc1 the results were MLL AF4-AF9 inh -0.9, EWS-Fli block 0.4, HIV Env fusion -5.8[16.7 µM], PAX8 reporter 0.0 and FN deposition inh 2.4.
`Nc1nc(Cl)cc(N2CCCC2)n1` gave MLL AF4-AF9 inh -1.0, EWS-Fli block -17.9, HIV Env fusion 1.9, PAX8 reporter 5.0, N-glyco inh 2.1 and FN deposition inh 5.9.
Screening O=C(NCc1ccc2c(c1)OCO2)c1cc2c(s1)CSC2 returned MLL AF4-AF9 inh 13.7, EWS-Fli block 3.9, HIV Env fusion 60.8*, PAX8 reporter -7.0, N-glyco inh 0.9 and FN deposition inh -0.9.
For CC1CCN(S(=O)(=O)c2ccc3c(c2)C(=NO)c2cc(S(=O)(=O)N4CCC(C)CC4)ccc2-3)CC1 the results were N-glyco inh -14.1.
C[C@H]1CN(C)C(=O)Cc2ccccc2O[C@@H]1CN(C)C(=O)OC(C)(C)C was read as FN deposition inh -87.8.
Screening c1ccc(-c2cc(-c3nnc4n3N=C(c3ccc5ccccc5c3)CS4)[nH]n2)cc1 returned HIV Env fusion -149.1 and N-glyco inh 45.8*.
For COc1cc(Cl)c(NC2=CC(=O)C(=O)c3ccccc32)c(OC)c1 the results were MLL AF4-AF9 inh 5.8, EWS-Fli block 4.8, PAX8 reporter 94.9*, N-glyco inh -20.9 and FN deposition inh -3.4.
